Experiment [1] concerns the target GABA-A receptor; anion channel. The experiment in a line: In vitro displacement of [3H]diazepam from GABA-A benzodiazepine receptor in rat cerebral cortex. Type of experiment: tissue-based. An outline of the steps: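 Cortex from adult male Sprague–Dawley rats homogenized in 50 mM Tris-HCl pH 7.4, homogenization–centrifugation repeated three times in total. Membranes incubated with graded compound concentrations and [3H]diazepam (final 2 nM) for 90 min at 4 °C. Bound ligand collected by rapid GF/B filtration and counted by liquid scintillation. Nonspecific binding defined with 5 μM flunitrazepam.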
(In general: Loss of bound radioactivity is the signal in a displacement assay; it reports binding, not function.)

Experiment [2] concerns Mus musculus. Briefly: Dose required to antagonize Diazepam (2.5 mg/kg) anticonvulsant effects in mice treated with pentylenetetrazole (80 mg/kg). Type of experiment: functional. An outline of the steps:
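Adult male mice (20–25 g) given diazepam 2.5 mg/kg ip in 10% diluted emulphor–90% saline. Drug or vehicle given ip 5 min later, then PTZ 80 mg/kg ip (CD100) after another 5 min. Two independent raters scored clonic-tonic convulsions; animals counted protected if seizure-free for 15 min. ED50 = dose antagonizing diazepam's anticonvulsant effect in 50% of mice.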

The test system of experiment [3] is Mus musculus. The experiment in a line: Dose required to induce convulsions in mice treated with subconvulsant pentylenetetrazole (40 mg/kg). The experiment is classed as functional. In outline: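 Adult male mice (20–25 g) given drug ip (suspended in 10% diluted emulphor–90% saline, HCl salts), then challenged 5 min later with subconvulsant PTZ (40 mg/kg ip). Two independent raters observed clonic-tonic convulsions. ED50 = dose inducing convulsions in 50% of mice. Highest dose tested 40 mg/kg.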

Experiment [4] in a line: In vitro displacement of [3H]-diazepam from GABA-A benzodiazepine receptor in rat cerebral cortex. Type of experiment: tissue-based. In outline: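 Cortex from adult male Sprague–Dawley rats homogenized in 50 mM Tris-HCl pH 7.4, washed three times and resuspended. Incubated with varying test concentrations and [3H]diazepam (2 nM final) for 90 min at 4 °C. Ended by GF/B filtration, radioactivity counted by scintillation. Nonspecific binding defined with 5 μM flunitrazepam. IC50 reported.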

The subject of experiment [5] is Mus musculus. Briefly: Dose required to antagonize Diazepam (2.5 mg/kg) anticonvulsant effects in mice treated with pentylenetetrazole (80 mg/kg) (inactive). The experiment is classed as functional, organism-based.
Experiment [6] deals with Mus musculus. Briefly: Dose required to induce convulsions in mice treated with subconvulsant pentylenetetrazole (40 mg/kg) (inactive). Type of experiment: functional, organism-based.

The source made the active and inactive calls. The calls are words filed in the database; no cut-off is given here.

The compound `c1ccc(CNc2ccc3[nH]c4ccccc4c3c2)cc1` had an IC50 in experiment [1] above 5000 nM.

`c1ccc(CNc2ccc3[nH]c4cnccc4c3c2)cc1`: in experiment [1], the concentration for half-maximal inhibition (IC50) came to 106 nM. In addition, the ED50 turned out to be 38 mg/kg in the experiment with Mus musculus [2] and 28 mg/kg with Mus musculus [3].

With `Nc1ccc2[nH]c3cnccc3c2c1`, the IC50 in experiment [1] was determined as 1300 nM.

In experiment [1], `OCc1cc2c3ccccc3nc-2c[nH]1` yielded a 50% inhibitory concentration (IC50) of 1470 nM.

Turning to `c1ccc2c(c1)[nH]c1cnccc12` [NORHARMANE], the IC50 in experiment [4] was 1620 nM.

For `O=C(OC1CCCC1)c1cc2c3ccccc3nc-2c[nH]1`, the IC50 in experiment [1] came to 50 nM.

On to `OCc1cc2c3cc(NCc4ccccc4)ccc3nc-2c[nH]1`, for which the IC50 in experiment [1] stood at 76 nM. For the same compound, the ED50 entry with Mus musculus [5] is “inactive”. In addition, the 50% effective dose (ED50) in the experiment on Mus musculus [3] stood at 40 mg/kg.

As to `COC(=O)c1cc2c(cn1)[nH]c1ccc(NCc3ccccc3)cc12`, the IC50 in experiment [1] was 10 nM. The same compound had a median effective dose (ED50) in the experiment on Mus musculus [2] of 15.5 mg/kg. The ED50 result with Mus musculus [6] is “inactive”.

Compound `CC(=O)c1cc2c3ccccc3nc-2c[nH]1` showed an IC50 in experiment [1] of 58 nM.

A word on the IC50: it is the concentration that inhibits the measured activity by half. Read a low IC50 as higher potency. For orientation: ED50 means the dose at which the effect has come halfway, by size or by number of responders.

Values taken from ChEMBL document CHEMBL1123727, “Synthesis of 6-substituted beta-carbolines that behave as benzodiazepine receptor antagonists or inverse agonists” (J Med Chem, 1987).
